From PubChem BioAssay AID493213 (Broad Institute, 2011)
“And” between values parts separate entries of the source, which are not always exact repeats. Equal entries are not always repeated. The source made the active and inactive calls.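 The calls were made as follows: active = dose response lowering luminescence by over half the proteasome blocker control effect, potency within ten times top dose; inactive = change in the opposite direction, plus the rest.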

Assay: proteasome chymotrypsin-like activity inhibition in U2OS, dose response, counter-screen for HIF activator project, cell-based, luminescence, dry powder, set 3 (AID 493213)
Settings: U2OS proteasome chymotrypsin-like activity, Proteasome-Glo luminescence; at 38 µM (top of the series)
Summary of the method: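 Assay system: U2OS cells. Input: 2,500 cells per well. Schedule: 24 h plating, 4 h compound exposure, 2 h room-temperature reagent. Compound dosing: 8-point 3-fold dilution series, 16.5 mM top stock. Replicates: duplicates. Technique: luminescence with 0.5X chymotrypsin-like Proteasome-Glo reagent.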
In the case of `Cn1c(NC(=O)c2cc(-c3ccccc3)on2)nc2ccccc21`, the activity change, negative = inhibition is reported as -1.13% (inactive). In the case of `O=C(Nc1cnc2ccccc2c1)c1cc(-c2ccccc2)on1`, the activity change, negative = inhibition is reported as -16.4% (inactive). With `CN(C)c1nc(-c2ccccn2)nnc1-c1ccccc1` the activity change, negative = inhibition was 10.9% (inactive). In the case of `C[C@@H](Nc1nc(-c2ccccn2)nnc1-c1ccccc1)c1ccccc1`, the activity change, negative = inhibition is reported as 79.4% (inactive). For `c1ccc(-c2nnc(-c3ccccn3)nc2NCc2ccccn2)cc1`, the activity change, negative = inhibition was 1.56% (inactive). For `O=C(NCCCn1ccnc1)c1cc(-c2ccccc2)on1`, the activity change, negative = inhibition was 9.43% (inactive). In the case of `Cn1c(-c2ccccc2)cnc1Nc1nc(-c2ccccn2)nnc1-c1ccccc1`, the activity change, negative = inhibition is reported as 6.25% (inactive). With `COc1ccccc1N1CCN(Cc2ccc(O)c3ncccc23)CC1` the activity change, negative = inhibition was 27.2% (inactive). In the case of `c1ccc(-c2ccc(CNc3nc(-c4ccccn4)nnc3-c3ccccc3)cc2)cc1`, the activity change, negative = inhibition is reported as 22% (inactive). With `Oc1ccc(CN2CCc3ccccc3C2)c2cccnc12` the activity change, negative = inhibition was 65.3% (inactive) and 46.7% (inactive). In the case of `Cc1cccc(Nc2nc(-c3ccccn3)nnc2-c2ccccc2)n1`, the activity change, negative = inhibition is reported as -11.6% (inactive). With `Cc1ccc(CNc2nc(-c3ccccn3)nnc2-c2ccccc2)cc1` the activity change, negative = inhibition was 14.3% (inactive). For `O=C(NCCN1CCOCC1)c1cc(-c2ccccc2)on1`, the activity change, negative = inhibition was -26.6% (inactive). In the case of `C=CCNc1nc(-c2ccccn2)nnc1-c1ccccc1`, the activity change, negative = inhibition is reported as 4.88% (inactive). With `c1ccc(-c2nnc(-c3ccccn3)nc2NCC2CCCCC2)cc1` the activity change, negative = inhibition was 49.9% (inactive). With `c1ccc(-c2csc(Nc3nc(-c4ccccn4)nnc3-c3ccccc3)n2)cc1` the activity change, negative = inhibition was -8.99% (inactive). With `OCCCNc1nc(-c2ccccn2)nnc1-c1ccccc1` the activity change, negative = inhibition was -5.89% (inactive). In the case of `c1ccc(-c2nnc(Nc3nc(-c4ccccn4)nnc3-c3ccccc3)s2)cc1`, the activity change, negative = inhibition is reported as -5.61% (inactive). For `OCC1CCN(c2nc(-c3ccccn3)nnc2-c2ccccc2)CC1`, the activity change, negative = inhibition was 6.32% (inactive). In the case of `c1ccc(-c2nnc(-c3ccccn3)nc2Nc2cnc3ccccc3n2)cc1`, the activity change, negative = inhibition is reported as -2.5% (inactive). In the case of `Cc1cccc(CNc2nc(-c3ccccn3)nnc2-c2ccccc2)c1`, the activity change, negative = inhibition is reported as 45.1% (inactive). For `COc1cccc(CNc2nc(-c3ccccn3)nnc2-c2ccccc2)c1`, the activity change, negative = inhibition was 36.9% (inactive). In the case of `c1ccc(-c2nnc(-c3ccccn3)nc2N2CCC(C3CCCCC3)C2)cc1` (stereo not drawn), the activity change, negative = inhibition is reported as 51.6% (inactive). With `CC(C)(C)c1ccc(CNc2nc(-c3ccccn3)nnc2-c2ccccc2)cc1` the activity change, negative = inhibition was 37.7% (inactive). For `c1ccc(-c2nnc(-c3ccccn3)nc2N2CCC(c3ccccc3)C2)cc1` (stereo not drawn), the activity change, negative = inhibition was -6.19% (inactive). In the case of `COc1ccc(CNc2nc(-c3ccccn3)nnc2-c2ccccc2)cc1`, the activity change, negative = inhibition is reported as 53.2% (inactive). In the case of `c1ccc(CCNc2nc(-c3ccccn3)nnc2-c2ccccc2)cc1`, the activity change, negative = inhibition is reported as 43.3% (inactive). With `c1ccc(-c2nnc(-c3ccccn3)nc2NCCCN2CCOCC2)cc1` the activity change, negative = inhibition was 6.94% (inactive). With `Cc1ccc(CNc2nc(-c3ccccn3)nnc2-c2ccccc2)cc1C` the activity change, negative = inhibition was 76.7% (inactive). In the case of `O=C(NCCN1CCCCC1)c1cc(-c2ccccc2)on1`, the activity change, negative = inhibition is reported as -24.8% (inactive). In the case of `Cc1ccccc1CNc1nc(-c2ccccn2)nnc1-c1ccccc1`, the activity change, negative = inhibition is reported as 29.7% (inactive). For `N#CC1(c2ccccc2)CCN(Cc2ccc(O)c3ncccc23)CC1`, the activity change, negative = inhibition was 48.4% (inactive). For `c1ccc(-c2nnc(-c3ccccn3)nc2NCC2CCOCC2)cc1`, the activity change, negative = inhibition was 6.73% (inactive). For `c1ccc(-c2nnc(-c3ccccn3)nc2NCC2CC2)cc1`, the activity change, negative = inhibition was -6.55% (inactive). With `Cc1ccccc1CNC(=O)c1cc(-c2ccccc2)on1` the activity change, negative = inhibition was -46.6% (inactive). With `Oc1ccc(CN2CCC3CCCCC3C2)c2cccnc12` (stereo not drawn) the activity change, negative = inhibition was 26.7% (inactive). In the case of `CN1CCN(c2nc(-c3ccccn3)nnc2-c2ccccc2)CC1`, the activity change, negative = inhibition is reported as 20.7% (inactive). In the case of `C[C@@H](Nc1nc(-c2ccccn2)nnc1-c1ccccc1)C1CCCCC1`, the activity change, negative = inhibition is reported as 133% (inactive).
